ADAM17 inh – inhibits human ADAM17. AID 720648. P78536. 0.83% of 370,000 active. recombinant ADAM17, EDANS/DABCYL FRET peptide cleavage. inhibition, % at 6.95 µM;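 active means inhibition above the mean of compounds lying between control limits plus 3 SD, set per campaign, cut at about 8.5% in these data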;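 further: 0% = DMSO-only wells as the low control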
KLK7 zymogen act – proKLK7 (human) activation, primary screen; P49862; purified proKLK7, EDANS-DABCYL substrate fluorescence; 100% is mature enzyme control, 0% vehicle; activation, % at 7 µM; 0.9% of 370,000 active;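 active means activation above the mean of all tested compounds plus 3 SD, computed per campaign excluding outliers beyond control limits, cut at about 13% in these data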
NR2E3 ag-1 – NR2E3 (human) agonism. GST-NR2E3/biotin-RetCOR TR-FRET, 1536-well. inhibition of corepressor binding, % at 4.78 µM. 0.12% of 320,000 active;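 active means percent inhibition above the cutoff of mean plus 3 SD of all tested compounds, set per screening campaign, cut at about 20% in these data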;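 further: 0% = DMSO wells and 100% = biotin wells as full block of FRET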
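system = GST-tagged NR2E3 plus biotinylated RetCOR corepressor | input = 1.35 nM GST-NR2E3 | also added = 7 nM biotin-RetCOR | schedule = 5 h incubation at 4 °C | measured by = TR-FRET with europium anti-GST and streptavidin-D2, 340 nm excitation | read-out = percent loss of FRET ratio relative to control wells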
ADAM10 inh – ADAM10 inhibition, QFRET primary screen | O14672 | recombinant ADAM10, EDANS/DABCYL FRET peptide cleavage, 3 h | inhibition, % at 7 µM | 0.62% of 370,000 active | AID 720582;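 active means inhibition above a per-campaign cutoff equal to the mean of compounds falling between control-based bounds plus 3 SD, cut at about 20% in these data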;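 further: 0% = DMSO wells while the 100% control is not disclosed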
Target sequence (O14672 214-748 limits assumed): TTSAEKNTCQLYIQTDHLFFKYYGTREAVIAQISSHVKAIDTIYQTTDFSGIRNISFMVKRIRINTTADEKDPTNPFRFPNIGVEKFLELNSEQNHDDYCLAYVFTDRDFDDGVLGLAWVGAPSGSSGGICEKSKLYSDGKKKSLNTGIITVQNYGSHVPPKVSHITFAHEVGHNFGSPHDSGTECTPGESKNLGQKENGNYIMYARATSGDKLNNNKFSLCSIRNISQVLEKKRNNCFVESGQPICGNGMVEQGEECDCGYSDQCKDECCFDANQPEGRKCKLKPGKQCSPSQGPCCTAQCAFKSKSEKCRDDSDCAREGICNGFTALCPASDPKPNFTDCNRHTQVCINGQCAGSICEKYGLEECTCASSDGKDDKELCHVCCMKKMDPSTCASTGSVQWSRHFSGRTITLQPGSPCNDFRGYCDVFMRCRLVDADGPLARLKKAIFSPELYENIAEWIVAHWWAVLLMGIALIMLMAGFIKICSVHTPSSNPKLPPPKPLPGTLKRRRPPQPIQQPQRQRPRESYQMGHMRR
NR2E3 ag-2 – human photoreceptor-specific nuclear receptor agonism | Q9Y5X4 | CHO-S Gal4-NCOR/VP16-NR2E3 two-hybrid, luciferase | inhibition of corepressor binding, % at 3.98 µM | 0.35% of 360,000 active | AID 602229;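 active means inhibition above the mean of all tested compounds plus 3 SD, cut at about 70% in these data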;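 further: 0% = DMSO with NR2E3 transfected cells and 100% = cells lacking NR2E3 construct; higher means lower luciferase signal from less NR2E3 corepressor binding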
GASC-1 inh – blocks human GASC-1 demethylase activity; AID 2099; inhibition, % at 2.35 µM; Q9H3R0; 0.069% of 330,000 active; GST-JMJD2C(1-420) H3K9me3 demethylation, DELFIA europium;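 active means more than half of a compound's replicate wells show inhibition beyond 50%, single wells judged on their own value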;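 further: signal counts dimethyl H3K9 product captured on neutravidin plate; 0% = median of DMSO wells and 100% = 0.3 times that DMSO median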
Active calls of the source: *; i = inactive; nt = not tested or not shown. The list is not random: actives were taken first. Their share in the collection is about 2.5%.

SMILES	ADAM17 inh	KLK7 zymogen act	NR2E3 ag-1	ADAM10 inh	NR2E3 ag-2	GASC-1 inh
N#Cc1ccccc1NC(=O)C1SC(=Nc2ccccc2)C(C(=O)Nc2ccc(Cl)cc2)=C1N (stereo unspecified)	16.4*	-0.6	1.2	37.1*	1.5	-19.9
Cc1ccc(NC(=O)CN(C)C(=O)c2sc3cc(Cl)ccc3c2Cl)cc1	-7.1	0.3	0.0	-5.4	-21.7	-28.4
Cc1cccc(NCc2nc3ccccc3n2Cc2ccccc2)c1	0.6	-0.2	-1.4	-4.7	-55.3	0.3
COc1ccc(NC(=O)CN2CCN(c3nc(-c4cccc(OC)c4)cs3)CC2)cc1	8.6	0.2	-1.5	20.3*	24.8	-1.7
O=C(Nc1ccc2c(c1)CCC2)c1cc(S(=O)(=O)N2CCN(c3ccccc3)CC2)ccc1Cl	6.6	-1.0	-0.3	21.6*	6.2	2.3
COc1ccc(S(=O)(=O)N2CCCc3nc(C)c(C)cc32)cc1	1.4	0.5	nt	-1.3	nt	nt
CCOc1ccc(-c2cc(C(=O)N/N=C/c3cccnc3)c3ccccc3n2)cc1	-90.6	-13.2	0.9	-214.2	-124.5	-7.5
C[C@H](CO)N1C[C@H](C)[C@@H](CN(C)C(=O)Nc2ccc(C(F)(F)F)cc2)Oc2ccc(NC(=O)Nc3ccc(C(F)(F)F)cc3)cc2C1=O	12.8*	0.3	nt	25.8*	-2.5	-5.0
CCCC(=O)Nc1cc(-c2cn3cccnc3n2)ccc1OC	-102.9	5.1	-4.1	-297.3	-16.6	6.5
C[C@@H]1CN([C@H](C)CO)C(=O)Cc2cc(NC(=O)Nc3ccccc3)ccc2O[C@@H]1CN(C)Cc1ccc2c(c1)OCO2	4.2	0.8	nt	20.5*	-26.1	-1.7
COc1ccc(NC(=O)N(C)C[C@H]2Oc3c(NS(=O)(=O)c4cn(C)cn4)cccc3C(=O)N([C@H](C)CO)C[C@@H]2C)cc1	6.4	0.5	nt	-4.0	-22.8	57.9*
C#CCCCN([C@@H](CC(C)C)C(=O)OC)S(=O)(=O)c1ccccc1Br	8.6*	-0.4	nt	13.7	nt	nt
COc1ccc(CN(C(=O)CSc2nnc(-c3c[nH]c4ccccc34)o2)c2ccc(F)cc2)cc1OC	8.1	0.6	-0.4	21.5*	34.4	1.7
Cc1nnc(SCC(=O)NC2CCCC2)n1C(C)C	-0.3	0.4	1.5	6.7	-16.2	3.4
Cc1cc(C)c(NC(=O)COC(=O)CSc2ccc(Br)cc2C)c(C)c1	3.1	-0.2	-0.6	-7.7	-2.2	-70.8
COCCN(CC(=O)Nc1cccc(C)c1C)C(=O)CN1C(=O)NC2(CCCCC2)C1=O	-3.7	0.3	2.0	-18.1	6.1	-6.4
CSc1ncccc1C(=O)N(C)CC(=O)Nc1ccc(Cl)c(C(F)(F)F)c1	-0.1	0.0	1.2	-4.1	11.8	2.2
COc1ccc(/C=C2\CCCC3C2=NN(C(=O)COC(=O)CNC(=O)c2ccccc2)C3c2ccc(OC)cc2)cc1 (stereo unspecified)	3.7	-0.3	-0.8	21.2*	1.5	2.4
Cn1ccnc1C1CCCCN1C(=O)c1cc(COc2ccc(F)cc2F)on1 (stereo unspecified)	3.5	-0.3	2.5	4.7	11.2	0.3
Cc1cccn2c(=O)c3cc(C(=O)NCc4ccco4)c(=N)n(CCc4ccccc4)c3nc12	-481.9	18.2*	-0.3	i	-4.8	nt
O=[N+]([O-])c1ccc(/C=[N+](\[O-])[C@@H]2CCCC[C@@H]2/[N+]([O-])=C/c2ccc([N+](=O)[O-])o2)o1	-9.0	0.8	0.4	-20.2	4.2	88.9*
COCCNC(=O)c1c(N)sc2c1CCCC2	nt	nt	0.7	nt	nt	50.1*
Cc1cc2nc(/C=C/c3cccnc3)[nH]c2cc1C	i	43.9*	nt	i	-114.1	9.2
NC(=O)C1CCN(CC(=O)Nc2cccc(C(=O)Nc3cccc(C(F)(F)F)c3)c2)CC1	-2.8	0.0	3.3	-8.7	5.8	0.9
C[C@H](CO)N1C[C@H](C)[C@@H](CN(C)Cc2ccc(Oc3ccccc3)cc2)Oc2c(NC(=O)C3CC3)cccc2C1=O	8.1	0.4	nt	22.4*	27.2	nt
SMILES	ADAM17 inh	KLK7 zymogen act	NR2E3 ag-1	ADAM10 inh	NR2E3 ag-2	GASC-1 inh
COc1ccc(S(=O)(=O)N2CCc3ccccc3C2)cc1OC	3.8	-0.7	2.9	20.6*	-24.7	-3.6
CC[C@@]1(c2ccc(C)cc2)C(=O)N(C(=O)OC)N1C(=O)OC	-3.6	-0.3	nt	-7.0	nt	nt
COc1ccc(NC(=O)Nc2ccc3c(c2)C(=O)N([C@H](C)CO)C[C@H](C)[C@@H](CN(C)Cc2ccc(Cl)c(Cl)c2)OCCCC[C@@H](C)O3)cc1	5.3	-0.5	nt	21.2*	-9.9	nt
O=C1OC=NC1=Cc1ccccc1	-1.7	-1.7	nt	-9.6	0.8	nt
O=C(Nc1ccc(S(=O)(=O)N2CCOCC2)cc1)c1cc(-c2cc(Cl)ccc2O)n[nH]1	5.3	-0.4	1.1	26.6*	-3.9	-22.9
C=CCNS(=O)(=O)c1cccc2cc(C(=O)O)c(O)cc12	-39.0	27.0*	0.4	-158.6	-16.9	1.9
O=C(CCN1C(=O)[C@@H]2Cc3ccccc3CN2C1=O)N[C@@H](Cc1ccccc1)C(=O)O	-0.2	-0.6	2.9	-6.0	-26.9	138.6
CCNc1c(NS(=O)(=O)c2ccc(Cl)s2)c(=O)oc2ccccc12	0.3	-1.0	3.2	-2.8	-7.6	-16.1
O=C(Nc1ccc2c(c1)OCO2)OC1CCC12CCC(c1ccccc1)CC2 (stereo unspecified)	2.4	0.4	nt	3.7	nt	nt
Cc1ccc(OC(=O)c2cccc(S(=O)(=O)N3CCCC3)c2)c(-n2nc3ccccc3n2)c1	1.0	-0.1	0.9	10.6	-89.7	-2.5
O=S(=O)(Nc1ccc(N=Nc2ccc(O)c3ccccc23)cc1)c1ccccc1	14.3*	-0.7	-1.9	15.5	-35.9	-2.2
COc1ccccc1CNc1nc(NCC2CC2)nc2ccsc12	-2.8	-0.7	nt	-8.7	12.8	nt
CCCCN1/C(=C/c2ccc3ccccc3[n+]2CC)Sc2ccccc21	nt	nt	nt	nt	80.0*	-0.5
O=C(NC12CC3CC(CC(C3)C1)C2)c1cnccn1	-0.7	2.5	-0.1	-1.9	-20.7	-6.8
COc1ccc(CNc2nc(NCc3ccc(OC)c(OC)c3)n(C(=O)c3cccs3)n2)cc1OC	7.1	199.4*	4.7	18.2	-18.9	7.5
N#Cc1cccc(C(=O)C(=O)N2CCN(C(=O)OCc3ccccc3)CC2)c1	-3.2	0.3	nt	-5.1	nt	nt
CC(C)=CCN1CCN(Cc2cn[nH]c2C2CCCCC2)CC1CCO (stereo unspecified)	-3.4	0.1	2.6	2.5	nt	53.3*
COC(=O)C1=C(C)N(Cc2cccc(C(F)(F)F)c2)C(=NCC2CC2)NC1c1ccccc1 (stereo unspecified)	-4.0	1.0	nt	-8.3	nt	nt
COc1ccc(CCNC(=O)c2cccs2)cc1OC	-8.3	0.1	1.2	-6.3	-9.0	-6.1
CC(C)(C)C(=O)Oc1ccc2cc(-c3ccc4ccccc4n3)c(=O)oc2c1	-72.9	7.0	-0.2	-259.0	-73.1	-3.0
C#CCN(C[C@@H]1[C@@H](OC(=O)Nc2cccs2)[C@@H](OC(=O)Nc2cccs2)Cn2c(=O)ccc(=O)n21)S(=O)(=O)c1ccc(C)cc1	10.5*	-0.6	nt	18.1	6.8	nt

Screening results (PubChem)
